The text below walks through data of ChEMBL document CHEMBL3621084, “Discovery of 2-Pyridinone Aminals: A Prodrug Strategy to Advance a Second Generation of HIV-1 Integrase Strand Transfer Inhibitors” (J Med Chem, 2015).

Values after ≈ are worked out from the molar mass of the structure shown. Bounds are passed on as bounds.

A short description of data set [1]: Stability in FaSSiF at pH 6.5 at 37 °C incubated for 4 hrs.
Data set [2] can be described thus: Solubility in FaSSiF at pH 6.5 at room temperature incubated for 4 hrs. It counts as physicochemical.
The nature of data set [3]: Stability in SGF at pH 1.8 at 37 °C incubated for 4 hrs.
For data set [4], the system named is Human immunodeficiency virus 1. Description: Antiviral activity against HIV1 infected in human MT4 cells expressing GFP incubated for 48 to 72 hrs in absence of 50% normal human serum by multiple round viral replication kinetics assay. It counts as functional.
Data set [5] in a line: (§1) AUC (0 to infinity) in beagle dog at 2 mg/kg, po by LC-MS/MS method. In kind it is ADME, organism-based, Canis lupus familiaris. Also noted: dose 2 mg/kg, route oral, time infinity. The note with it: beagle, in vivo.
For data set [6], the system named is Human immunodeficiency virus 1. Description: Resistance index, ratio of IC50 for antiviral activity against HIV1 expressing integrase E92Q mutant to IC50 for antiviral activity against HIV1 expressing wild type integrase. It counts as functional. The gist of the method: (§2)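 Fold shift computed as the inflection point (IP) against mutant HIV-1 divided by the IP against wild-type virus. Both IPs come from a kinetic HIV replication (viral kinetics) potency assay run in 50% normal human serum (NHS).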

Data set [7] is described as follows: Solubility in SGF at pH 1.8 at room temperature incubated for 4 hrs. In kind it is physicochemical.
For data set [8], the system named is Canis familiaris. Nature of the data set: AUC (0 to infinity) in beagle dog assessed as (1R,2R,5S)-8'-(3-chloro-4-fluorobenzyl)-6'-hydroxy-2'-((S)-2-hydroxypropyl)-9',10'-dihydro-1'H-spiro[bicyclo[3.1.0]hexane-2,3'-imidazo[5,1-a][2,6]naphthyridine]-1',5',7'(2'H,8'H)-trione level at 2 mg/kg, po by LC-MS/MS method. In kind it is ADME, organism-based, Canis lupus familiaris. Also noted: dose 2 mg/kg, time infinity, route oral. As to conditions: in vivo. The gist of the method: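 Oral rising-dose studies were run in beagle dogs with prodrugs, at doses normalized to account for the promoiety so that they give the actual parent dose administered. The read-out was plasma exposure (AUC) of the parent compound.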

Data set [9] is described as follows: Volume of distribution at steady state in beagle dog at 0.5 mg/kg, iv by LC-MS/MS method. In kind it is ADME, organism-based, Canis lupus familiaris. The note with it: in vivo, read-out: Vdss.
The nature of data set [10]: Protein binding in human plasma at 2.5 uM incubated for 4 hrs by LC-MS/MS detection based equilibrium dialysis method. In kind it is ADME, cell-free. The note with it: read-out: PPB (converted).
A short description of data set [11]: Permeability in MDCK2 cells at 1 uM incubated for 3 hrs by LC-MS/MS method. It counts as ADME, cell-based, Canis lupus familiaris, MDCK-II. The note with it: dog, MDCK; read-out: permeability.
The nature of data set [12]: Half life in beagle dog at 0.5 mg/kg, iv by LC-MS/MS method. The note with it: in vivo.
A short description of data set [13]: Protein binding in beagle dog plasma at 2.5 uM incubated for 4 hrs by LC-MS/MS detection based equilibrium dialysis method. In kind it is ADME, cell-free, Canis lupus familiaris. The note with it: read-out: PPB (converted). (In equilibrium dialysis only unbound substance equilibrates across the membrane.)
Data set [14] can be described thus: Permeability in LLC-PK1 cells at 1 uM incubated for 3 hrs by LC-MS/MS method. It counts as ADME, cell-based, Sus scrofa. As to conditions: pig, read-out: permeability.
The subject of data set [15] is Human immunodeficiency virus 1. Nature of the data set: Antiviral activity against HIV1 infected in human MT4 cells expressing GFP incubated for 48 to 72 hrs in presence of 50% normal human serum by multiple round viral replication kinetics assay. It counts as functional.
Data set [16] can be described thus: (§3) Oral bioavailability in beagle dog at 2 mg/kg by LC-MS/MS method. The note with it: beagle, in vivo. In kind it is ADME, organism-based, Canis lupus familiaris.
A further data set deals with Cytochrome P450 3A4 (Homo sapiens, UniProt P08684). Description: Time dependent inhibition of CYP3A4 (unknown origin). In kind it is ADME.
Cytochrome P450 3A4, sequence (P08684 whole entry): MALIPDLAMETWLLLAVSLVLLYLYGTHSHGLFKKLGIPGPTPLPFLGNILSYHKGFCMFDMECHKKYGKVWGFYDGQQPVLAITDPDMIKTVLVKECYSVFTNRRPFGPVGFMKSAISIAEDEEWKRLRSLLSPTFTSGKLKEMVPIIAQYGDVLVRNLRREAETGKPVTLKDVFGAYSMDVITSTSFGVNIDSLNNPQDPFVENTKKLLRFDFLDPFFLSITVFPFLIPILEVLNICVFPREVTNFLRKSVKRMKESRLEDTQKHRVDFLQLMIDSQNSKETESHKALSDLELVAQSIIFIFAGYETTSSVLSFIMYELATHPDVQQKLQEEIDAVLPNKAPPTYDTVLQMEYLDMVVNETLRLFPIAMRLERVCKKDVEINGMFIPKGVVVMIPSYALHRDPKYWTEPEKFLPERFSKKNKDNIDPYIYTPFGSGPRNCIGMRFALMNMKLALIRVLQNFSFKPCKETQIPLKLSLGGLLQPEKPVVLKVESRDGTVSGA
The test system of data set [17] is Human immunodeficiency virus 1. Description: Resistance index, ratio of IC50 for antiviral activity against HIV1 expressing integrase Y143R mutant to IC50 for antiviral activity against HIV1 expressing wild type integrase. In kind it is functional. The gist of the method: as §2
Data set [18] can be described thus: Plasma clearance in beagle dog at 0.5 mg/kg, iv by LC-MS/MS method. It counts as ADME, organism-based, Canis lupus familiaris.
Data set [19] concerns Human immunodeficiency virus 1. Description: Resistance index, ratio of IC50 for antiviral activity against HIV1 expressing integrase Q148R mutant to IC50 for antiviral activity against HIV1 expressing wild type integrase. It counts as functional. The gist of the method: as §2
The nature of data set [20]: Half life in Wistar-Hanover rat at 0.2 mg/kg, iv by LC-MS/MS method. As to conditions: in vivo.
Data set [21] in a line: Volume of distribution at steady state in Wistar-Hanover rat at 0.2 mg/kg, iv by LC-MS/MS method. As to conditions: in vivo, read-out: Vdss. In kind it is ADME, organism-based.
Data set [22] can be described thus: Oral bioavailability in Wistar-Hanover rat at 2 mg/kg by LC-MS/MS method. As to conditions: in vivo. In kind it is ADME, organism-based.
Data set [23] has as its system Canis familiaris. The description is as §3. In kind it is ADME, organism-based, Canis lupus familiaris. The note with it: in vivo.
The nature of data set [24]: Plasma clearance in Wistar-Hanover rat at 0.2 mg/kg, iv by LC-MS/MS method. It counts as ADME, organism-based.
Data set [25] relates to Canis familiaris. The data set is described as §1. It counts as ADME, organism-based, Canis lupus familiaris. Also noted: dose 2 mg/kg, route oral, time infinity. As to conditions: in vivo.
Data set [26] can be described thus: AUC (0 to infinity) in Wistar-Hanover rat at 2 mg/kg, po by LC-MS/MS method. It counts as ADME, organism-based. Also noted: dose 2 mg/kg, route oral, time infinity. As to conditions: in vivo.

A word on the amount remaining: it is the share of the starting amount still present when the sample was taken. Usually solubility stands for the dissolved amount per volume that the medium holds. Low readings indicate little dissolved substance, high ones much dissolved substance. One may read the AUC(0-inf) as total exposure, with the tail of the curve extrapolated. By AUC is commonly meant the area under the concentration-time curve, a measure of exposure. By half-life is commonly meant the time needed for the level to fall by half in the phase considered. The low end stands for rapid decline, the high end for slow decline. Usually bioavailability stands for dose-corrected exposure relative to a reference, in per cent. A low value points to poor availability. What is called clearance is a measure of how efficiently the substance is removed, as volume per time. Read a low clearance as a low capacity for elimination.

`C[C@@H](CN1C(=O)c2c3c(c(O)c(=O)n2[C@@]12CC[C@H]1C[C@H]12)C(=O)N(Cc1ccc(F)c(Cl)c1)CC3)OP(=O)(O)O`: the fraction remaining at 4 h in [1] and in data set [3] was greater than 98% each time. Further, in [2], the solubility at 4 h turned out to be 2300 µg/mL (≈ 3950 µM). The IP in data set [4] is reported as 1580 nM. The compound also gave an AUC(0-inf) in data set [5] of 6.8 µM·h.

Turning to `C[C@@H](CN1C(=O)c2c3c(c(O)c(=O)n2[C@@]12CC[C@H]1C[C@H]12)C(=O)N(Cc1ccc(F)c(Cl)c1)CC3)OC(=O)[C@@H](N)CCCCN`, the share remaining at 4 h in data set [1] and in [3] was 90% in each case. The solubility at 4 h in data set [2] was greater than 2000 µg/mL. This compound returned an IP in data set [4] of 40 nM. The compound further yielded an AUC(0-inf) in [5] of 6.8 µM·h.

On to `C[C@H](O)CN1C(=O)c2c3c(c(O)c(=O)n2[C@@]12CC[C@H]1C[C@H]12)C(=O)N(Cc1ccc(F)c(Cl)c1)CC3`, for which the “Ratio IC50” value in data set [6] came to 1.5; in [17] it was 1; in data set [19], 1.5. Moreover, the solubility at 4 h in data set [7] was 30 µg/mL (≈ 59.8 µM); in [2] it was 58 µg/mL (≈ 116 µM). Also, the AUC in the data set on Canis familiaris [8] was determined as 11 µM·h. Also, the Vd in data set [9] is 0.6 L/kg. Further, the fraction unbound at 4 h, 2.5 µM is 0.025 in data set [10] and 0.012 in [13]. The Papp at 3 h, 1 µM was determined as 22.9 ×10⁻⁶ cm/s in data set [11] and 14.8 ×10⁻⁶ cm/s in data set [14]. This compound gave a half-life in data set [12] of 5.9 h. Also, the IP in [15] is on record as 67 nM; in data set [4], 2 nM. Further, in [16], the bioavailability worked out at 42%. For the same compound, the TDI entry at Cytochrome P450 3A4 is “Not Active”. Also, the AUC(0-inf) in data set [5] is 10.5 µM·h. In [18], the clearance was 3 mL/min/kg.

With `O=C1N[C@]2(CC[C@H]3C[C@H]32)n2c1c1c(c(O)c2=O)C(=O)N(Cc2ccc(F)c(Cl)c2)CC1`, the values for the half-life in data set [20] and in [12] were 14 h and 16 h, respectively. The “Ratio IC50” value came to 3 in data set [6], 1 in [17] and 5 in data set [19]. Further, the Vd in data set [9] is 0.19 L/kg; in data set [21] it was 0.12 L/kg. For the same compound, the bioavailability in data set [22] worked out at 29%. In addition, the IP in [15] is 600 nM; in data set [4] it was 2.5 nM. Further, the F with Canis familiaris [23] is given as 27%. Moreover, the clearance in data set [24] is 0.12 mL/min/kg. Besides, the AUC in the data set with Canis familiaris [25] turned out to be 47 µM·h. Besides, in data set [26], the AUC(0-inf) was 189 µM·h.
